In assay [1] the test system is Mus musculus. Kind of assay: Dose required to obtain hypothermic effect in mice following subcutaneous administration. The assay is classed as functional. Conditions: sc. In outline:
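Charles River mice (18–22 g), housed singly, given 0.1-mL sc injections at doses spaced in half-log intervals. Rectal temperature read 20 min after injection. Responders were those of four mice per dose that dropped >1.1 °C. ED50 by Spearman–Karber, with 95% confidence intervals.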

A short description of assay [2]: Dose to reduce neuronal firing against DA cells in rats (iv). The format is functional. To be noted: Rattus norvegicus. In outline:
(§1)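 Male Sprague-Dawley rats (250-350 g) anaesthetised with chloral hydrate 400 mg/kg. Extracellular single-unit firing was recorded by glass microelectrode (pontamine sky blue in 2 M NaCl) from 5-HT cells in dorsal raphe or DA cells in substantia nigra pars compacta, with drug given iv. Cell sites were confirmed histologically by dye mark. ED50 is the dose inhibiting firing by 50%, in µg/kg ±SEM, with n animals.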

Assay [3] in a line: Dose to reduce neuronal firing against 5-HT cells in rats (iv). The format is functional. To be noted: Rattus norvegicus. The method, boiled down:
as §1

Assay [4] relates to Mus musculus. Kind of assay: Maximum obtainable hypothermic effect up to 30 mg/kg dose in mice expressed as temperature decrease in degree Centigrade. The assay is classed as functional. The method, boiled down:
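Mice (Charles River, 18–22 g) dosed sc in 0.1 mL at doses up to 30 mg/kg. Rectal temperature measured 20 min after injection. The mean maximum temperature drop at 20 min is recorded as a crude index of efficacy.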

For assay [5], the system named is Felis catus. In words: Dose required to completely shut off sympathetic nerve discharge in cat following intravenous administration. The format is functional.
Assay [6] deals with Felis catus. Kind of assay: Dose required to reduce sympathetic nerve discharge in cat following intravenous administration. The format is functional. In outline:
(§2)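 Mongrel cats (2.5-4.0 kg) anaesthetised with chloralose 80 mg/kg iv, in a stereotaxic frame, femoral artery and vein cannulated. SND was quantified by cumulative integration of slow waves, with a 1 h equilibration and baseline taken over the last 10 min. Cumulative iv doses of 0.01, 0.03, 0.1, 0.3 and 1.0 mg/kg were given every 20 min, each read 15-20 min post-dose. ED50 is the dose reducing SND to 50% of pretreatment (95% CI). Maximum decrease at 1 mg/kg is given as % control ±SEM.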

The subject of assay [7] is Felis catus. Kind of assay: (§3) Maximum decrease in sympathetic nerve discharge(SND) observed at 1 mg/kg dose in cat. The assay is classed as functional. Further details: scale not given: the % may be the effect or the level left. The method, boiled down: (§4)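 Chloralose-anesthetized mongrel cats (80 mg/kg iv), stereotaxic, femoral cannulation. SND integrated cumulatively; pretreatment value averaged over the last 10 min of a 1 h equilibration. Cumulative iv dosing from 0.01 up to 1.0 mg/kg every 20 min, read 15–20 min after each dose. Maximum SND decrease at 1 mg/kg expressed as % control (±SEM); n = 2–8 cats.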

In assay [8] the target is D(2) dopamine receptor (Homo sapiens, UniProt P14416). Kind of assay: Displacement of [3H]U-86170 from human D2-dopamine receptor expressed in CHO K1 cells. The format is cell-based. (Loss of bound radioactivity is the signal in a displacement assay; it reports binding, not function.)
Chain of D(2) dopamine receptor (P14416 whole entry): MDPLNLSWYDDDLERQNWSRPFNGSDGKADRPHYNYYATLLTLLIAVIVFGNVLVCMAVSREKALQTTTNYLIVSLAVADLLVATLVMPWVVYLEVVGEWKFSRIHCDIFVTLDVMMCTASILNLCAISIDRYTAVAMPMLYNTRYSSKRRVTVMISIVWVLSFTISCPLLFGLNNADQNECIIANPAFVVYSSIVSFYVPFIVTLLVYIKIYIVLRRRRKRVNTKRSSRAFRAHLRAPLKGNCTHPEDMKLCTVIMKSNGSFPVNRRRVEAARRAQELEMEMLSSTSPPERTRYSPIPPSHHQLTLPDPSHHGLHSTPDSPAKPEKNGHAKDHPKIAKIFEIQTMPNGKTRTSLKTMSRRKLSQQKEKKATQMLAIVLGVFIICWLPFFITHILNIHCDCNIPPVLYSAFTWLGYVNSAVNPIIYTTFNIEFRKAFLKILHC
The test system of assay [9] is Felis catus. Kind of assay: Dose required to reduce sympathetic nerve discharge in cats following intravenous administration.
The test system of assay [10] is Felis catus. The assay is described as §3. The assay is classed as functional. On the set-up: scale not given: the % may be the effect or the level left. The method, boiled down:
as §2
This is another data set of the same source.

A short description of assay [11]: Dose to reduce neuronal firing against DA cells (antagonist) in rats (iv). The assay is classed as functional. To be noted: Rattus norvegicus.
The test system of assay [12] is Felis catus. In words: Maximum decrease in sympathetic nerve discharge(SND) +/-SEM observed at 1 mg/kg dose in cat. The assay is classed as functional. On the set-up: scale not given: the % may be the effect or the level left. The method, boiled down:
as §4

Some results are limits rather than exact numbers.

In general, ED50 refers to the dose that gives a 50% effect, or the effect in half of the subjects. What is called Ki is the dissociation constant of the complex between target and ligand, obtained from inhibition or displacement. Take `CCCN(CCC)[C@@H]1CCc2ccc3[nH]c(C#N)cc3c2C1` [U-92,016-A]: the ED50 in [1] was found to be 0.04 mg/kg; in assay [2], 0.084 mg/kg; in assay [3] it was 0.0034 mg/kg; in assay [5], 0.03 mg/kg; in assay [6], 0.017 mg/kg. The Temperature in assay [4] was found to be 7.2 °C. The compound further displayed a Control in [7] of 0%. For the same compound, affinity in [8] was put at a Ki of 0.035 µM.
Turning to `CCCN(CCC)[C@H]1CCc2ccc3[nH]c(C#N)cc3c2C1`, the ED50 was 1.3 mg/kg in [1] and 0.15 mg/kg in [9]. Besides, the Temperature in [4] is 6.3 °C. The Control in assay [7] is 0%. The affinity in [8] corresponds to a Ki of 0.896 µM.
For `CCCN(CC1CC1)[C@@H]1CCc2ccc3[nH]c(C(N)=O)cc3c2C1` the same measures were 2.3 mg/kg, 0.9 mg/kg, 4 °C, 43% and 0.389 µM.
In assay [1], `CCCN(CCCCN1C(=O)CC(C)(C)CC1=O)[C@H]1CCc2ccc3[nH]c(C(N)=O)cc3c2C1` returned an ED50 of 4.1 mg/kg. Further, the Temperature in assay [4] amounted to 2.2 °C. Further, the Ki in [8] was found to be 0.914 µM.
For `CCCN[C@@H]1CCc2ccc3[nH]c(C(N)=O)cc3c2C1` the same measures were 2.3 mg/kg, 2.4 °C and 0.857 µM.
`CCCN(CC1CC1)[C@H]1CCc2ccc3[nH]c(C(N)=O)cc3c2C1`: the results for the ED50 in assay [1] and in assay [9] were 9.7 mg/kg and 0.4 mg/kg, respectively. In [4], this compound displayed a Temperature of 3.3 °C. Moreover, the Control in assay [7] is given as 14%. In [8], this compound registered a Ki greater than 1 µM.
`CCCN(CCCCN1C(=O)CC(C)(C)CC1=O)[C@H]1CCc2ccc3[nH]c(C#N)cc3c2C1` showed an ED50 in assay [1] of 3.1 mg/kg. The same compound yielded a Temperature in assay [4] of 3.9 °C. This compound also came in with a Ki in assay [8] greater than 0.333 µM.
As for `CCCN[C@H]1CCc2ccc3[nH]c(C(N)=O)cc3c2C1`, in assay [1], the ED50 is 17.3 mg/kg. Also, in [4], the Temperature amounted to 1.8 °C. The compound further came in with a Ki in [8] greater than 1.67 µM.
Take `CCCN(CCC)[C@@H]1CCc2cccc(O)c2C1`: the ED50 was 1 mg/kg in [1], 0.0016 mg/kg in assay [3], 0.74 mg/kg in [11] and 0.01 mg/kg in assay [9]. In assay [10], this compound gave a Control of 0%. In [4], this compound yielded a Temperature of 4 °C.
In the case of `CCCN(CCCCN1C(=O)CC(C)(C)CC1=O)[C@@H]1CCc2ccc3[nH]c(C#N)cc3c2C1`, the figures for the median effective dose (ED50) in assay [1] and in assay [9] were 0.13 mg/kg and 0.01 mg/kg, respectively. The compound also returned a Temperature in assay [4] of 6.8 °C. The compound also registered a Control in [7] of 0%. Further, the Ki in [8] was 0.044 µM.
For `O=C1CC2(CCCC2)CC(=O)N1CCCCN1CCN(c2ncccn2)CC1` [BUSPIRONE], the ED50 was 3 mg/kg in [1], 0.0154 mg/kg in assay [3], 0.0113 mg/kg in [11] and 0.08 mg/kg in assay [6]. In addition, in assay [4], the Temperature was 1.9 °C. The Control in [7] was determined as 43%.
Turning to `CCCN(CCCCN1C(=O)CC(C)(C)CC1=O)[C@@H]1CCc2ccc3[nH]c(C(N)=O)cc3c2C1`, the values for the ED50 in assay [1] and in assay [9] were 9.7 mg/kg and 0.41 mg/kg, respectively. The compound further had a Temperature in assay [4] of 2.8 °C. In assay [7], the Control is listed as 22%. In [8], this compound registered a Ki of 0.038 µM.
For the compound `CCCN(CCC)[C@H]1CCc2ccc3[nH]c(C(N)=O)cc3c2C1`, the ED50 in assay [1] is 1 mg/kg; in assay [3], greater than 0.1 mg/kg; in assay [6], 0.19 mg/kg. In addition, the Temperature in assay [4] turned out to be 2.2 °C. The Control in assay [7] worked out at 10%. The compound further registered a Ki in [8] greater than 1 µM.
On to `CCCN(CCC)[C@@H]1CCc2ccc3[nH]c(C(N)=O)cc3c2C1`, for which the ED50 in assay [1] was 0.6 mg/kg; in assay [3] it was greater than 0.1 mg/kg; in assay [6], 0.19 mg/kg. Besides, the Temperature in [4] is 3.3 °C. For the same compound, in [12], the Control stood at 0%. Moreover, the Ki in [8] came to 0.215 µM.

These data come from ChEMBL document CHEMBL1126741 (J Med Chem, 1993).
